Legend:
Homo sapiens [1] = species: Homo sapiens; test: Selectivity for human recombinant MAOA over human recombinant MAOB
[2] = target: T1, Amine oxidase [copper-containing] 3 (Rattus norvegicus, UniProt O08590); test: Inhibition of rat CAO
T1 sequence (O08590 whole entry): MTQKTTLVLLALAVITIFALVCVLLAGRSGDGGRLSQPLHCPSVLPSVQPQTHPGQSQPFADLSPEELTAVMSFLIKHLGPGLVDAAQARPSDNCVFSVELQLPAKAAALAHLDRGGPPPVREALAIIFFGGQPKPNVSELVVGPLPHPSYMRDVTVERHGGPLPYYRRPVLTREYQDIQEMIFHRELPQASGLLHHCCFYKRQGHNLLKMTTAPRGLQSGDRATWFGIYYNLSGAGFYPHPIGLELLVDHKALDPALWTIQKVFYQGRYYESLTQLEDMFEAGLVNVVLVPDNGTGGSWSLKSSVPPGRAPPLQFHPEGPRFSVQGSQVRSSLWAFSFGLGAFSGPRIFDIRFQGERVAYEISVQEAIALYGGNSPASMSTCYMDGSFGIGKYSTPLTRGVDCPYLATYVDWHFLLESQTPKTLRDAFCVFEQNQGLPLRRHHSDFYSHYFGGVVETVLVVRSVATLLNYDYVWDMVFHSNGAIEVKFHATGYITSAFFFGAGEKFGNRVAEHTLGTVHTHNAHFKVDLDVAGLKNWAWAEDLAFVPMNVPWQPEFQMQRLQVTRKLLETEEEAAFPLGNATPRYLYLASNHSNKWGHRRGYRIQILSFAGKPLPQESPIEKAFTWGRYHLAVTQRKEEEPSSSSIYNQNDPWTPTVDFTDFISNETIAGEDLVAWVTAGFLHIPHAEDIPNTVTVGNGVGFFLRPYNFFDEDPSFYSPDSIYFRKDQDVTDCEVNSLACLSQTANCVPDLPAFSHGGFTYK

[3] = target: T2, Amine oxidase [flavin-containing] A (Homo sapiens, UniProt P21397); test: Inhibition of human recombinant MAOA
T2 sequence (P21397 whole entry): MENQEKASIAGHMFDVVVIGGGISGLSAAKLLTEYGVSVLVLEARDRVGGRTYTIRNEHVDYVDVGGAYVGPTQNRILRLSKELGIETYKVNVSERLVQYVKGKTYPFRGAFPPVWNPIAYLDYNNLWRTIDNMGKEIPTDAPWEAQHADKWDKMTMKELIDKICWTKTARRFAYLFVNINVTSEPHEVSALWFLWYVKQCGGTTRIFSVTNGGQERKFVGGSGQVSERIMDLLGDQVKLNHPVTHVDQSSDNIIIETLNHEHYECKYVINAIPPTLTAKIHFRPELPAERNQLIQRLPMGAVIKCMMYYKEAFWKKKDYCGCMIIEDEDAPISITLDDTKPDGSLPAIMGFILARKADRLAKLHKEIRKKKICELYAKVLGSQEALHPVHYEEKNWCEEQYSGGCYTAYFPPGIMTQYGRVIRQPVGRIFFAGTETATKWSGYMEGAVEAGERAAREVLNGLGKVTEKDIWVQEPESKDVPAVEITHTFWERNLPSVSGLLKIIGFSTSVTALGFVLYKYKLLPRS
In short: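 Recombinant human mitochondrial MAO A, desalted into 50 mM K phosphate pH 7.2 with 0.8% octyl-glucoside. Enzyme (4.4 µg) preincubated 10 min at 10 °C with varying inhibitor concentrations (DMSO) in substrate-free mix: 50 mM K phosphate pH 7.2, 0.5% reduced Triton X-100, 6% DMSO.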

[4] = Inhibition of tyramine oxidase
[5] = target: T3, Amine oxidase [flavin-containing] B (Homo sapiens, UniProt P27338); test: Inhibition of human recombinant MAOB
T3 sequence (P27338 whole entry): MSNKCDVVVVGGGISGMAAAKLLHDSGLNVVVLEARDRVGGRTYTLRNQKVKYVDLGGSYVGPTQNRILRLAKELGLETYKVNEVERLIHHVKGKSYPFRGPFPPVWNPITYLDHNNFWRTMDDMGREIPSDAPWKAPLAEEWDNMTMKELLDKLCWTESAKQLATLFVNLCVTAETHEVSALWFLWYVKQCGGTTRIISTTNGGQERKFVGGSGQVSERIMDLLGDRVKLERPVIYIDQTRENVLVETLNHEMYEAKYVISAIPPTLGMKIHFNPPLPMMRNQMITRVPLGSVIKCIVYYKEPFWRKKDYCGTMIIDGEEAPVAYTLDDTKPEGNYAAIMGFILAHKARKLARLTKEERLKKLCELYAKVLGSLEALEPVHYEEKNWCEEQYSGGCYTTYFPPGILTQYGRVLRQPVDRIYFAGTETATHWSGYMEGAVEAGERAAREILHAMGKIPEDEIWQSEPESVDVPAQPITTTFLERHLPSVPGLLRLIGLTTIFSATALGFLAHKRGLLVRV
In short: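 Recombinant human mitochondrial MAO B was gel-filtered into 50 mM K phosphate pH 7.2 with 0.8% octyl-glucoside. Enzyme (7.0 µg) was held 10 min at 10 °C with varying inhibitor concentrations (DMSO) in 0.1 M K phosphate pH 7.2, 6% DMSO, without substrate. The reaction was started with 1 mM benzylamine, and benzaldehyde formation was read at 250 nm at 25 °C.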

Homo sapiens [6] = species: Homo sapiens; test: Selectivity for human recombinant MAOB over human recombinant MAOA
[7] = Dissociation constant, pKa by titrimetric method; assay type: physicochemical
In short: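 Titration in 0.1 M KNO₃ at 21 °C.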

Homo sapiens [8] = species: Homo sapiens; test: Selectivity for human recombinant MAOA over human recombinant MAOB
[9] = Lipophilicity, log D at pH 7.4; assay type: physicochemical; conditions: buffer

| Compound | IC50 ([3]; read-out: IC50) [µM] | IC50 [5] [µM] | Ratio IC50 (Homo sapiens [6]) | pKa [7] | Ratio IC50 (Homo sapiens [8]) | logD [9] | also measured |
| --- | --- | --- | --- | --- | --- | --- | --- |
| COc1ccc(/C(=C\F)CN)cc1OC |  |  |  |  |  |  | Ratio Ki (Homo sapiens [1]): 100; IC50 [2]: 0.006 µM; Ki [3]: 231 µM |
| NC[C@@]1(c2ccccc2)C[C@@H]1F | 320 |  |  |  |  |  | IC50 [4]: 12 µM |
| N[C@]1(c2ccccc2)C[C@]1(F)c1ccccc1 (racemic) | 10 | 20 | 2 | 5.8 |  |  |  |
| N[C@@H]1C[C@]1(F)c1ccc(C(F)(F)F)cc1 (relative stereo) | 76 | 7.1 |  | 6.6 | 10.7 | 3.13 |  |
| N[C@@H]1C[C@]1(F)c1ccc(F)cc1 (relative stereo) | 270 | 10 |  | 6.88 | 27 | 2.14 |  |
| N[C@H]1C[C@]1(F)c1ccc(F)cc1 (relative stereo) | 3.6 | 4.9 | 1.4 | 7.31 |  | 1.6 |  |
| Cc1ccc([C@@]2(F)C[C@H]2N)cc1 (relative stereo) | 230 | 30 |  | 7.04 | 7.7 |  |  |
| N[C@H]1C[C@]1(F)c1ccccc1 (relative stereo) | 12 | 6.4 |  |  | 2 | 1.53 |  |
| N[C@@H]1C[C@]1(F)c1ccc(Cl)cc1 (relative stereo) | 89 | 4.8 |  | 6.81 | 18.5 | 2.66 |  |
| COc1ccc([C@@]2(F)C[C@@H]2N)cc1 (relative stereo) | 14 | 5.1 |  | 7.5 | 2.8 |  |  |
| N[C@H]1C[C@]1(F)c1ccc(Cl)cc1 (relative stereo) | 1.6 | 3.7 | 2.3 | 7.19 |  | 2.23 |  |
| N[C@@H]1C[C@@H]1c1ccccc1 (relative stereo) |  |  |  | 8.47 |  | 1.41 |  |
| N[C@H]1C[C@]1(F)c1ccc(C(F)(F)F)cc1 (relative stereo) | 0.8 | 5.4 | 6.8 | 7 |  | 2.66 |  |
| Cc1ccc([C@@]2(F)C[C@@H]2N)cc1 (relative stereo) | 13 | 13 | 1 | 7.41 |  | 1.83 |  |
| COc1ccc([C@@]2(F)C[C@H]2N)cc1 (relative stereo) |  | 18 |  |  |  |  | Activity ([3]; human): Not Active |
| COc1ccc([C@@]2(F)C[C@@H]2N)cc1OC (relative stereo) | 47 | 230 | 4.9 | 7.4 |  | 0.58 |  |
| COc1ccc([C@@]2(F)C[C@H]2N)cc1OC (relative stereo) |  | 470 |  |  |  |  | IC50 [3]: Not Active |
| N[C@@]1(c2ccccc2)C[C@@H]1F (relative stereo) |  |  | 100 |  |  |  |  |
| N[C@@H]1C[C@]1(F)c1ccccc1 (stereo in doubt) | 65 | 19 |  |  | 3.4 | 1.78 |  |

— ChEMBL document CHEMBL1155916, “Fluorinated phenylcyclopropylamines. Part 5: Effects of electron-withdrawing or -donating aryl substituents on the inhibition of monoamine oxidases A and B by 2-aryl-2-fluoro-cyclopropylamines” (Bioorg Med Chem, 2008)
